Activity calls are given as the source filed them. The rule behind the calls is not given here.
Experiments:
[1] = test system: Human immunodeficiency virus 1; assay: Activation of latent recombinant HIV1 LTR-GFP gene expression infected in human Jurkat LAT-GFP cells assessed as GFP positive cells at 10 uM after 6 hrs by flow cytometry; type: functional, organism-based
In short: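 Jurkat-derived clone latently infected with recombinant virus carrying GFP under HIV-LTR promoter, exposed to compound for 6 h. Histograms shown are one of three independent experiments.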

[2] = molecular target: Protein kinase C alpha type (Homo sapiens) (UniProt P17252); assay: Activation of PKCalpha assessed as [32P] incorporation after 10 mins by scintillation counting
[3] = molecular target: Protein kinase C delta type (Homo sapiens) (UniProt Q05655); assay: Activation of PKCdelta assessed as [32P] incorporation after 10 mins by scintillation counting
[4] = test system: Human immunodeficiency virus 1; assay: Activation of latent recombinant HIV1 LTR-GFP gene expression infected in human Jurkat LAT-GFP cells assessed as GFP positive cells after 6 hrs by flow cytometry relative to control; type: functional, organism-based
In short: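 Jurkat-derived clone latently carrying recombinant virus with GFP under the HIV-LTR promoter, stimulated with compound at the indicated concentrations for 6 h.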

[5] = molecular target: Protein kinase C delta type (Homo sapiens) (UniProt Q05655); assay: Activation of PKCdelta in human Jurkat cells assessed as enzyme phosphorylation at 1 uM after 15 mins by Western blotting; type: cell-based
In short: (§1)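 Jurkat LAT-GFP cells (10^6 cells/ml) exposed for 15 min to compound (increasing concentrations) or TPA 1 µM. Lysed in HEPES pH 8.0 buffer with 0.5% NP-40 and protease/phosphatase inhibitors. 30 µg protein run on 10% SDS-PAGE, blotted to nitrocellulose, probed with anti-phospho-PKCδ (Thr505) and anti-panPKC, ECL detection.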

[6] = test system: Human immunodeficiency virus 1; assay: Activation of latent recombinant HIV1 LTR-GFP gene expression infected in human Jurkat LAT-GFP cells assessed as GFP level at 10 uM after 6 hrs by flow cytometry in presence of pan-PKC inhibitor G06983 pretreated for 30 mins; type: functional, organism-based
In short: (§2)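 Jurkat LAT-GFP cells (latent HIV-LTR-driven GFP clone) pretreated 30 min with PKC inhibitor (1 µM), then stimulated with compound at 10 µM for 6 h.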

[7] = test system: Human immunodeficiency virus 1; assay: Activation of latent recombinant HIV1 LTR-GFP gene expression infected in human Jurkat LAT-GFP cells assessed as GFP level at 10 uM after 6 hrs by flow cytometry in presence of PKCinhibitor G06976 pretreated for 30 mins; type: functional, organism-based; in short: as §2
[8] = molecular target: T1, Prostaglandin G/H synthase 2 (Rattus norvegicus) (UniProt P35355); assay: Inhibition of COX2 in LPS-stimulated rat microglia after 24 hrs by immunoblotting
T1 sequence (whole entry): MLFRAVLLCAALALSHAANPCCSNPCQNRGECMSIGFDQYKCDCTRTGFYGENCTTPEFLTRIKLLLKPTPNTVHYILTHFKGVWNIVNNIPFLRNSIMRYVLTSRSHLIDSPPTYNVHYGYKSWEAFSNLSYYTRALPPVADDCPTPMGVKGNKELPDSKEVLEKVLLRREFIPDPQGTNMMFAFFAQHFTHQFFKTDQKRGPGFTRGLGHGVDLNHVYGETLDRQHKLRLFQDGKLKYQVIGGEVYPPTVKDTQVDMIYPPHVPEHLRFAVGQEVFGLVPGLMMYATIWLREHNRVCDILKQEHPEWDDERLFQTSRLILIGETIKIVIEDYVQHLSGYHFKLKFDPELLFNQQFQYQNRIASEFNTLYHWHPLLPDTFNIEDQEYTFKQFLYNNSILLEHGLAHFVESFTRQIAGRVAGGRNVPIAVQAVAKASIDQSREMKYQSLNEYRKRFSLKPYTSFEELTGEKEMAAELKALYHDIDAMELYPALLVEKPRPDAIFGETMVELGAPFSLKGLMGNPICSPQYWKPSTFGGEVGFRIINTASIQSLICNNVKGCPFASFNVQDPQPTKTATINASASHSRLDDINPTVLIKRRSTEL

[9] = molecular target: T1, Prostaglandin G/H synthase 2 (Rattus norvegicus); assay: Inhibition of COX2 in LPS-stimulated rat microglia assessed as PGE2 release after 24 hrs by enzyme immunoassay
[10] = molecular target: Protein kinase C delta type (Homo sapiens) (UniProt Q05655); assay: Activation of PKCdelta in human Jurkat cells assessed as enzyme phosphorylation after 15 mins by Western blotting; type: cell-based; in short: as §1

Chain of Protein kinase C delta type (Homo sapiens) (Q05655 whole entry, looked up): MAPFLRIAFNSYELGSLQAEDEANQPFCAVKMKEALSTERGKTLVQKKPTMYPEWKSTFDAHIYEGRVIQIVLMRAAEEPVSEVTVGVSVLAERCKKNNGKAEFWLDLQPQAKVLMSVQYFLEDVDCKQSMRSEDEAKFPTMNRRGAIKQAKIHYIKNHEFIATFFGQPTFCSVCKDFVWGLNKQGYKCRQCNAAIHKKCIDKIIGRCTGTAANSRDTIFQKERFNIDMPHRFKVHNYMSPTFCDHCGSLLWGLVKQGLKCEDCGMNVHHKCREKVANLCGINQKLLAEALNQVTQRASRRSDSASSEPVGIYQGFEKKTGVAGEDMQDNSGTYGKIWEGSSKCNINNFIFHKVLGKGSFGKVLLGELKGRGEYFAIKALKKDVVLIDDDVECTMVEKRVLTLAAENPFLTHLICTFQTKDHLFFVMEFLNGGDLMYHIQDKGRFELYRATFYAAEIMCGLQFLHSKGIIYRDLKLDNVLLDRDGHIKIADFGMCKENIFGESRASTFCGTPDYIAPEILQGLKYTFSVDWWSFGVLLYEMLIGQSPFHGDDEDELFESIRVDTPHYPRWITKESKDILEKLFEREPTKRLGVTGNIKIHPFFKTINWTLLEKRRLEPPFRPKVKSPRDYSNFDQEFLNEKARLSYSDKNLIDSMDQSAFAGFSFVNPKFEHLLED

CC(=O)O[C@@]12[C@H](OC(=O)CN(C)C)[C@@H](C)[C@]3(O)[C@@H]4C=C(C)C(=O)[C@@H]4CC(CO)=C[C@H]3[C@@H]1C2(C)C
Activity [1]: inactive | Activity [2]: inactive | Activity [3]: inactive

CCCCCCCCCCCCCC(=O)O[C@@H]1[C@@H](C)[C@@]2(O)[C@@H](C=C(CO)C[C@]3(O)C(=O)C(C)=C[C@@H]23)[C@@H]2C(C)(C)[C@]12OC(C)=O
Activity [4]: Active

CC(=O)O[C@@]12[C@H](OC(=O)[C@@H](N)C(C)C)[C@@H](C)[C@]3(O)[C@@H]4C=C(C)C(=O)[C@@H]4CC(CO)=C[C@H]3[C@@H]1C2(C)C
Activity [1]: inactive

CCCCCCCCCCCCCC(=O)O[C@@H]1[C@@H](C)[C@]2(O)[C@@H]3C=C(C)C(=O)[C@@]3(O)[C@H](O)C(CO)=C[C@H]2[C@@H]2C(C)(C)[C@]12OC(C)=O
Activity [5]: Active

CC(=O)O[C@@]12[C@H](OC(=O)[C@H](N)C(C)C)[C@@H](C)[C@]3(O)[C@@H]4C=C(C)C(=O)[C@@H]4CC(CO)=C[C@H]3[C@@H]1C2(C)C
Activity [1]: inactive

CC(=O)O[C@@]12[C@H](OC(=O)[C@@H](C(C)C)N(C)C)[C@@H](C)[C@]3(O)[C@@H]4C=C(C)C(=O)[C@@H]4CC(CO)=C[C@H]3[C@@H]1C2(C)C
Activity [6]: Active | Activity [1]: Active | Activity [7]: Active | inhibition [8]: Active | Activity [9]: inactive

CN[C@H](C(=O)O[C@@H]1[C@@H](C)[C@]2(O)[C@@H]3C=C(C)C(=O)[C@@H]3CC(CO)=C[C@H]2[C@@H]2C(C)(C)[C@]12OC(C)=O)C(C)C
Activity [1]: inactive

CC(=O)O[C@@]12[C@H](OC(=O)[C@H](C(C)C)N(C)C)[C@@H](C)[C@]3(O)[C@@H]4C=C(C)C(=O)[C@@H]4CC(CO)=C[C@H]3[C@@H]1C2(C)C
Activity [6]: Active | Activity [1]: Active | Activity [7]: Active | Activity [2]: Dose-dependent effect | Activity [3]: Dose-dependent effect | Activity [10]: Active
